Assay results reported in article PMC5912934 (ChemMedChem, 2017).

Experiments:
[1] = test system: various cancer cell lines; experiment: Cancer cell line screening, all cell lines together; assay type: cell-based, human; conditions: for IC50: Homo sapiens, read-out: IC50 in cancer cell lines, lowest value
[2] = test system: A549 adenocarcinomic human alveolar basal epithelial cells; experiment: IC50 proliferation assay; assay type: cell-based; conditions: A549, 72 h, read-out: A549 cancer cell line activity (IC50)
How it was run: (§1)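 Cells were grown at 37 °C in 5% CO2 in RPMI 1640 or DMEM with 10% heat-inactivated FBS and 1% glutamine, then seeded in 96-well plates the afternoon before treatment. About 18 h later, the test compound was semi-serially diluted in DMSO, then in growth medium, and added. After 72 h, WST-1 was added and plates were read after a further 4 h at 37 °C. Assays were run in triplicate.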

HeLa cells = conditions: read-out: IC50 against HeLa cells; cited from earlier work
[3] = test system: MOLM-14 acute monocytic leukemia cells; experiment: IC50 proliferation assay; assay type: cell-based; conditions: Homo sapiens, MOLM-14, 72 h, read-out: MOLM14 cancer cell line activity (IC50)
How it was run: as §1

γ-H2Ax in MOLM-14 cells = experiment: Gamma-H2Ax DNA damage assay in MOLM-14 cells; assay type: cell-based, human; conditions: MOLM-14 cells grown in 0.5 and 4 μM for 24 hours
How it was run: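 MOLM-14 cells were seeded the evening before at 1×10^5 cells/mL in RPMI 1640/10% FBS. Controls were DMSO and 6.0 Gy gamma irradiation (collected after 1 h); treated cells were collected after 24 h. Cells were washed in PBS/2% serum, cytospun at 1.5×10^5 cells/slide, fixed 15 min in 4% PFA, permeabilised (Triton X-100 buffer), and blocked overnight in 10% FBS/PBS/0.1% Triton. Staining used anti-γ-H2Ax plus DyLight anti-mouse secondary with DAPI mount; slides were examined by fluorescence microscopy.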

Mouse plasma stability = assay type: in vitro ADME
How it was run: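 Mouse plasma was spiked with 500 ng/mL prodrug and assayed for both prodrug and parent at 0, 5, 15, 30, 45, 60 and 90 min. Conversion was expressed as analyte counts to avoid differences between the two standard curves.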

Stability in human serum = assay type: in vitro ADME; conditions: pooled human serum, up to 24 hours
How it was run: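 The test compound came from a 1 mg/mL anhydrous DMSO stock and was incubated in pooled human serum […]. It followed the same workflow as the buffer test. Timed aliquots were taken up to 24 h and compared by TLC against a verified standard. Aliquots were then extracted with two chloroform portions, the solvent was removed, and the residue was analysed by 1H NMR to verify TLC.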

[4] = Aqueous benchtop stability at CCPC; assay type: physicochemical; conditions: LC/MS; for deviation of recovered from expected concentration in aqueous solution: 5-500 ng/mL in 1:1 acetonitrile/Millipore H2O
How it was run: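 Prodrug and its parent were spiked at 5, 12.5, 25, 50, 125, 250 and 500 ng/mL into 1:1 acetonitrile/Millipore water. Both analytes were measured by LC/MS. Concentrations were quantified against a previously constructed calibration curve at the same concentrations.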

[5] = Aqueous benchtop stability in phosphate buffer; assay type: physicochemical; conditions: 25 μg/mL, pH 5.0, 7.0 and 7.5, room temperature, up to 24 hours
How it was run: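 Test compound at 1 mg/mL in anhydrous DMSO (stock) was spiked into phosphate buffer at 25 μg/mL, at pH 5.0, 7.0 and 7.5, and stirred at room temperature. Aliquots were taken at 0, 0.25, 0.5, 1, 4, 8 and 24 h and checked by TLC against a verified standard. Aliquots were then extracted twice with chloroform, and the residue was examined by 1H NMR to confirm the TLC findings.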

[6] = Mouse model pharmacokinetic study; conditions: in vivo, 10 mg/kg
How it was run: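 Mouse plasma was analysed by a validated LC/MS/MS assay. Proteins were precipitated with an equal volume of acetonitrile after adding an internal standard (a related analogue, final 1000 ng/mL), then vortexed 10 min and centrifuged at 14,000 rpm. Standard ranges were 1–1,000 ng/mL for parent and 10–10,000 ng/mL for prodrug. Separation used a C18 column with a 0.1% formic acid/acetonitrile gradient at 1 mL/min. Detection was positive electrospray on a triple quadrupole.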

female nude mice = experiment: Maximum tolerated dose assay; assay type: in vivo

Compound | IC50 (HeLa cells) [µM] | IC50 [1] [µM] | stability in human serum (Stability in human serum) | deviation of recovered from expected concentration in aqueous solution [4] [%] | aqueous stability in phosphate buffer [5] | other results
Clc1nc(Cl)c2c(n1)c(I)cn2COCc1ccccc1 [Compound 8, 5-((Benzyloxy)methyl)-2,4-dichloro-7-iodo-pyrrolo[3,2-d]pyrimidine] |  |  |  |  |  | decrease of activity compared to the parent ([1]; fold, versus parent 7, Table 1 cell lines): ten-fold
Clc1nc(Cl)c2[nH]ccc2n1 [Compound 5, 2,4-Dichloro-5H-pyrrolo[3,2-d]pyrimidine] | 19 ± 3 | ≥ 0.014 |  |  |  | IC50 [2]: 14.5 ± 3.5 µM; IC50 [3]: 9.5 ± 3.1 µM
Clc1nc(Cl)c2[nH]cc(I)c2n1 [Compound 7, 2,4-Dichloro-7-iodo-5H-pyrrolo[3,2-d]pyrimidine] |  | ≥ 0.014 | stable | ≤ 5.7 | stable | DNA damage (γ-H2Ax staining) (γ-H2Ax in MOLM-14 cells): significant DNA damage; deviation in plasma over the time frame investigated (Mouse plasma stability; mouse plasma, 0-90 minutes): 5.7%; stability in plasma (Mouse plasma stability; mouse plasma, time frame investigated (0-90 minutes)): excellent stability; time to little to no detection of the compound in mouse plasma [6]: ≤ 70 min
Clc1nc(Cl)c2[nH]cc(Br)c2n1 [Compound 6, 7-Bromo-2,4-dichloro-5H-pyrrolo[3,2-d]pyrimidine] | 0.92 ± 0.04 | ≥ 0.014 | stable |  | stable | toxicity relative to 7 (female nude mice; female, nude, mouse, in vivo): 2 fold
Cc1ccc(S(=O)(=O)n2cc(I)c3nc(Cl)nc(Cl)c32)cc1 [Compound 9, 2,4-Dichloro-7-iodo-5-tosyl-pyrrolo[3,2-d]pyrimidine] |  |  |  | 15.8 | stable | time to undetectable in biological media (Mouse plasma stability; biological media (Figure 4, mouse plasma)): ≤ 1 hour; conversion of 9 to 7 in mouse plasma (Mouse plasma stability; mouse plasma spiked with 500 ng/mL, 0-90 minutes): Significant conversion; increase in maximum tolerated dose compared to parent compound 7 (female nude mice; fold, versus 7): four-fold; hydrolysis of 9 to 7 in aqueous solution ([4]; 1:1 acetonitrile/Millipore H2O): no observed hydrolysis
